The test system of one assay is A2780. Put plainly: Cytotoxicity against human A2780 cells assessed as growth inhibition at 25 uM after 72 hrs by MTT assay relative to control. The note with it: A2780, 72 h, read-out: GI. Type of assay: functional. Summed up: (§1)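 Cells in logarithmic growth kept in DMEM with 10% FBS, 10 mM sodium bicarbonate, penicillin 100 IU/mL, glutamine 4 mM, at 37 °C under 5% CO2. Plated in duplicate at 2500–4000 cells/well. Compound (30 mM DMSO stock) added 24 h after plating. MTT read at 540 nm after 72 h exposure.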

A short description of assay [1]: Cytotoxicity against human MIA cells assessed as growth inhibition at 25 uM after 72 hrs by MTT assay relative to control. Type of assay: functional. Particulars: read-out: GI. Summed up:
as §1

The nature of assay [2]: Cytotoxicity against human U87 cells assessed as growth inhibition at 25 uM after 72 hrs by MTT assay relative to control. The class given is functional, U-87MG ATCC. The note with it: U-87 MG, read-out: GI. The essentials:
as §1
A general note: Tetrazolium dyes change colour on reduction, which living cells bring about.

Assay [3] in a line: Cytotoxicity against mouse SMA cells assessed as growth inhibition at 25 uM after 72 hrs by MTT assay relative to control. Particulars: read-out: GI. The class given is functional. The essentials: as §1
Assay [4] is described as follows: Cytotoxicity against human BE(2)-C cells assessed as growth inhibition at 25 uM after 72 hrs by MTT assay relative to control. The class given is functional. The note with it: read-out: GI. Summed up: as §1
A short description of assay [5]: Cytotoxicity against human SJ-G2 cells assessed as growth inhibition at 25 uM after 72 hrs by MTT assay relative to control. Type of assay: functional. The note with it: SJ-G2, 72 h, read-out: GI. The essentials: as §1
In another assay the test system is MCF7. Put plainly: Cytotoxicity against human MCF7 cells assessed as growth inhibition at 25 uM after 72 hrs by MTT assay relative to control. Particulars: MCF7, 72 h, read-out: GI. The class given is functional. The essentials:
as §1

The subject of the next assay is SW480. Put plainly: Cytotoxicity against human SW480 cells assessed as growth inhibition at 25 uM after 72 hrs by MTT assay relative to control. Type of assay: functional. The note with it: SW480, 72 h, read-out: GI. Summed up:
as §1

Another assay deals with HT-29. The experiment in a line: Cytotoxicity against human HT-29 cells assessed as growth inhibition at 25 uM after 72 hrs by MTT assay relative to control. Type of assay: functional. Particulars: HT-29, 72 h, read-out: GI. Summed up: as §1
Another assay has as its system DU-145. The experiment in a line: Cytotoxicity against human DU145 cells assessed as growth inhibition at 25 uM after 72 hrs by MTT assay relative to control. The note with it: DU-145, 72 h, read-out: GI. The class given is functional. Summed up:
as §1

The subject of the next assay is A-431. The experiment in a line: Cytotoxicity against human A431 cells assessed as growth inhibition at 25 uM after 72 hrs by MTT assay relative to control. Particulars: A-431, 72 h, read-out: GI. The class given is functional. Summed up: as §1
A short description of assay [6]: Cytotoxicity against human H460 cells assessed as growth inhibition at 25 uM after 72 hrs by MTT assay relative to control. The class given is functional. Particulars: NCI-H460, 72 h, read-out: GI. Summed up: as §1

14 compounds from ChEMBL document CHEMBL3112444, “Synthesis and anticancer activity of focused compound libraries from the natural product lead, oroidin” (2014) can be followed below.

A value given as a limit tells only on which side of the number the result lay.

In the case of `O=C(NCCc1ccc2ccccc2c1)c1cc(Br)c(Br)[nH]1`, the inhibition of growth at 25 µM with A2780 was 52%; in assay [1] it was 21%; in assay [2] it was under 0%; in assay [3] it was 17%; in assay [4], under 0%; in assay [5] it was 10%. Also, the inhibition of growth at 25 µM in the assay on MCF7 was 53%; in the assay with SW480, under 0%; in the assay on HT-29, 28%; in the assay with DU-145, 14%; in the assay with A-431 it was 15%; in assay [6] it was 12%.

On to `O=C(NCc1ccc(Cl)c(Cl)c1)c1ccc[nH]1`, for which the inhibition of growth at 25 µM was 15% in the assay on A2780; under 0% in assay [1]; 4% in assay [2]; 17% in assay [3]; under 0% in [4]; 11% in assay [5]. Further, the inhibition of growth at 25 µM in the assay with MCF7 is 7%; in the assay with SW480 it was under 0%; in the assay with HT-29 it was 14%; in the assay with DU-145, under 0%; in the assay with A-431, 6%; in assay [6] it was 14%.

For `O=C(NCCc1c[nH]cn1)c1ccc[nH]1`, the inhibition of growth at 25 µM is 11% in the assay with A2780; 7% in [1]; 6% in assay [2]; 0% in assay [3]; under 0% in assay [4]; under 0% in assay [5]. The inhibition of growth at 25 µM with MCF7 was determined as 1%; in the assay on SW480 it was 1%; in the assay with HT-29 it was 11%; in the assay on DU-145, 5%; in the assay on A-431, 3%; in [6], 0%.

Consider `O=C(NCCCCc1ccccc1)c1cc(Br)c(Br)[nH]1`, for which the inhibition of growth at 25 µM is 56% in the assay on A2780; 34% in assay [1]; under 0% in assay [2]; 40% in assay [3]; under 0% in assay [4]; 14% in [5]. Further, the inhibition of growth at 25 µM in the assay on MCF7 is 70%; with SW480, under 0%; with HT-29 it was 41%; in the assay on DU-145 it was 19%; in the assay with A-431, 24%; in assay [6] it was 17%.

For `Cc1nccn1CCCNC(=O)c1ccc[nH]1`, the inhibition of growth at 25 µM was 1% in the assay on A2780; 4% in assay [1]; 3% in assay [2]; under 0% in assay [3]; under 0% in assay [4]; under 0% in assay [5]. The inhibition of growth at 25 µM was 8% in the assay on MCF7; 7% in the assay with SW480; 5% in the assay with HT-29; 5% in the assay on DU-145; under 0% in the assay on A-431; 3% in assay [6].

For the compound `O=C(NCCc1ccc(O)cc1)c1ccc[nH]1`, the inhibition of growth at 25 µM is 18% in the assay on A2780; 6% in assay [1]; 2% in assay [2]; under 1% in [3]; under 0% in [4]; 11% in assay [5]. Moreover, the inhibition of growth at 25 µM with MCF7 is 8%; in the assay with SW480, 5%; in the assay on HT-29, 3%; with DU-145, under 0%; in the assay with A-431, under 0%; in assay [6] it was 2%.

For the compound `COc1ccc(CNC(=O)c2cc(Br)c(Br)[nH]2)cc1`, the inhibition of growth at 25 µM in the assay with A2780 was 48%; in assay [1], 14%; in assay [2], under 0%; in assay [3], 23%; in assay [4] it was under 0%; in assay [5], 4%. In addition, the inhibition of growth at 25 µM in the assay with MCF7 is 30%; with SW480 it was under 0%; in the assay with HT-29 it was 14%; in the assay on DU-145, under 0%; in the assay with A-431 it was 12%; in assay [6] it was 13%.

On to `O=C(NCc1ccc(Cl)cc1)c1ccc[nH]1`, for which the inhibition of growth at 25 µM in the assay on A2780 was 2%; in assay [1] it was 1%; in assay [2] it was 4%; in [3] it was 10%; in assay [4], under 0%; in assay [5], under 0%. Moreover, the inhibition of growth at 25 µM in the assay with MCF7 was 10%; in the assay on SW480 it was 4%; in the assay with HT-29, 10%; in the assay with DU-145, under 0%; in the assay with A-431 it was under 0%; in assay [6], under 0%.

Turning to `Cc1nccn1CCCNC(=O)c1cc(Br)c(Br)[nH]1`, the inhibition of growth at 25 µM is 21% in the assay on A2780; 15% in assay [1]; under 0% in assay [2]; 11% in [3]; 20% in assay [4]; 10% in assay [5]. Further, the inhibition of growth at 25 µM in the assay with MCF7 came to 36%; in the assay with SW480, 26%; with HT-29, 10%; with DU-145, 28%; in the assay on A-431, 11%; in assay [6], 22%.

`O=C(NCCCc1ccccc1)c1cc(Br)c(Br)[nH]1`: the inhibition of growth at 25 µM in the assay with A2780 was 48%; in assay [1], 21%; in assay [2], under 0%; in [3], 45%; in assay [4], under 0%; in assay [5], 8%. Moreover, the inhibition of growth at 25 µM with MCF7 is 63%; in the assay with SW480, under 0%; with HT-29, 41%; in the assay with DU-145, under 0%; in the assay on A-431 it was 5%; in assay [6], 25%.

`O=C(NCCCc1ccccc1)c1ccc[nH]1`: the inhibition of growth at 25 µM is 10% in the assay on A2780; 10% in [1]; 11% in assay [2]; 8% in [3]; under 0% in [4]; 0% in [5]. The inhibition of growth at 25 µM was 21% with MCF7; 7% in the assay on SW480; 16% in the assay with HT-29; under 0% in the assay with DU-145; 1% in the assay on A-431; 13% in assay [6].

Take `O=C(NCCCn1cccn1)c1cc(Br)c(Br)[nH]1`: the inhibition of growth at 25 µM with A2780 was 15%; in assay [1], 3%; in assay [2] it was under 0%; in assay [3] it was 6%; in assay [4], 6%; in assay [5] it was under 0%. Besides, the inhibition of growth at 25 µM in the assay on MCF7 is 12%; with SW480, under 0%; in the assay on HT-29, 4%; in the assay on DU-145, 5%; in the assay with A-431, 3%; in assay [6], 14%.

On to `O=C(NCCCn1cccn1)c1ccc[nH]1`, for which the inhibition of growth at 25 µM was 10% in the assay on A2780; 19% in assay [1]; 9% in assay [2]; 8% in assay [3]; 1% in assay [4]; under 0% in assay [5]. Moreover, the inhibition of growth at 25 µM was 7% in the assay with MCF7; 9% in the assay on SW480; 4% in the assay with HT-29; 7% in the assay with DU-145; 1% in the assay on A-431; 14% in assay [6].

Turning to `O=C(NCC(c1ccccc1)c1ccccc1)c1ccc[nH]1`, the inhibition of growth at 25 µM with A2780 was 27%; in [1] it was 32%; in [2], 14%; in [3], 15%; in [4], under 0%; in [5], 53%. In addition, the inhibition of growth at 25 µM in the assay on MCF7 is 52%; in the assay with SW480, under 0%; with HT-29, 29%; in the assay on DU-145 it was 8%; in the assay on A-431, 30%; in assay [6] it was 11%.
